Experiments:
[1] = test system: Rattus norvegicus; experiment: Antiinflammatory activity against 3h carrageenan pleurisy (edma) in rat at 20 mg/kg peroral administration; format: functional; conditions: route oral
Outline: (§1)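 Rat 3 h carrageenan pleurisy model, read out as pleural cell count and as edema. Compounds given orally, either as % inhibition at 20 mg/kg or as ED50 in mg/kg. Each compound tested two or three times.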

[2] = test system: Rattus norvegicus; experiment: Antiinflammatory activity against 3h carrageenan pleurisy (cells) in rat at 20 mg/kg peroral administration; format: functional; conditions: route oral; outline: as §1
[3] = test system: Mus musculus; experiment: Percent inhibition of muscle relaxant profile evaluated by straub tail assay when administered intraperitoneally at 100 mg/kg in mouse; format: functional; conditions: route intraperitoneal; for % effect at 100 mg/kg: Mus musculus
Outline: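 Morphine-induced Straub tail model of muscle relaxant activity, mouse. Compound given intraperitoneally at 100 mg/kg and read out as % inhibition.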

[4] = test system: Rattus norvegicus; experiment: Inhibition of trypsin hyperalgesia when administered perorally in rat; format: functional
Outline: (§2)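 Rat trypsin hyperalgesia model for mild analgesia. Compounds given orally, either as % inhibition at 20 mg/kg or as ED50 in mg/kg. Each compound tested two or three times.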

[5] = test system: Rattus norvegicus; experiment: Antiinflammatory activity against 3h carrageenan pleurisy (cells) in rat peroral administration; format: functional; conditions: po; outline: as §1
[6] = test system: Rattus norvegicus; experiment: Antiinflammatory activity against 3h carrageenan pleurisy (edma) in rat mg/kg peroral administration; format: functional; conditions: po; outline: as §1
[7] = test system: Rattus norvegicus; experiment: Antiinflammatory activity against 3h carrageenan pleurisy (edma) in rat peroral administration; format: functional; conditions: po; outline: as §1
[8] = test system: Rattus norvegicus; experiment: Percent inhibition of analgesia activity when administered perorally at 20 mg/kg in rat; format: functional; outline: as §2
[9] = test system: Mus musculus; experiment: Effective dose required for muscle relaxant profile evaluated by straub tail assay when administered perorally in mouse; format: functional; conditions: po
Outline: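 Morphine-induced Straub tail model of muscle relaxant activity, mouse, with oral dosing. Oral testing followed only where ip inhibition at 100 mg/kg exceeded 50%. At least three doses, N=6 animals per dose group. ED50 in mg/kg.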

[10] = test system: Mus musculus; experiment: Effective dose required for muscle relaxant profile in mouse by rotarod assay, when compound administered perorally; format: functional; conditions: po
Outline: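 Rotorod model of sedation, mouse, with oral dosing. Used for compounds that passed the Straub tail ip screen. At least three doses, N=6 animals per dose group. ED50 in mg/kg.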

[11] = Ratio of rotarod to that of staub tail; format: functional
Outline: (§3)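 Oral rotorod ED50 divided by oral Straub tail ED50, both in mouse, as an index of sedative potential. Each ED50 from at least three doses, N=6 animals per dose.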

[12] = Ratio of rotarod to that of straub tail; format: functional
Outline: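 Ratio of oral rotorod ED50 (sedation) to oral ED50 in the morphine-induced Straub tail test. Only compounds giving >50% inhibition in the Straub tail test at 100 mg/kg ip went on to oral testing in both assays. Each assay generally used at least three doses with N=6 animals per dose group; variability approximately 15%.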

[13] = species: Rattus norvegicus; experiment: Antiinflammatory activity against trypsin hyperalgesia in rat at peroral dose of compound; conditions: po
[14] = Ratio of rotarod to that of staub tail; ND is activity not determined.; format: functional; outline: as §3
[15] = Rattus norvegicus, po, read-out: ED50

Question: What does the source list for `CC(C)Cc1ccc(C(C)C(=O)O)cc1` (centres undefined) [IBUPROFEN]?
Answer: ED50 [1]: 8 mg/kg; ED50 [2]: 34 mg/kg

Question: What does the source list for `NC(=O)/C=C1\CCc2c(F)cc(Cl)cc21`?
Answer: % effect at 100 mg/kg ([3]; ip): 33%; inhibition in vivo at 20 mg/kg [1]: 36%; ED50 [4, 15]: > 10 mg/kg; inhibition in vivo at 20 mg/kg [2]: 34%

Question: For `Cc1cc(Cl)c2c(c1)/C(=C/C(N)=O)CC2`, which ED50 [5] is on record?
Answer: The ED50 was greater than 25 mg/kg.

Question: And the ED50 [6]?
Answer: The ED50 was greater than 25 mg/kg.

Question: Which ED50 [7] does the source give for `CNC(=O)/C=C1\CCc2c(Cl)cc(F)cc21` here?
Answer: Its ED50 is 5 mg/kg.

Question: And the ED50 [5]?
Answer: The ED50 was 8 mg/kg.

Question: And the inhibition in vivo at 20 mg/kg ([8]; route oral)?
Answer: Its inhibition in vivo at 20 mg/kg is 100%.

Question: What about the % effect at 100 mg/kg ([3]; ip) of the same molecule?
Answer: The % effect at 100 mg/kg was 50%.

Question: What about the ED50 [4, 15] of the same molecule?
Answer: Its ED50 is 1.4 mg/kg.

Question: For `NC(=O)/C=C1\CCc2c(Cl)cc(F)cc21` (stereo in doubt) [listing 1 of 2 here], which ED50 [9] is on record?
Answer: Its ED50 is 73 mg/kg.

Question: What about the ED50 [10] of the same molecule?
Answer: The ED50 was 96 mg/kg.

Question: What about the inhibition in vivo at 20 mg/kg ([8]; Rattus norvegicus, po) of the same molecule?
Answer: The inhibition in vivo at 20 mg/kg was 70%.

Question: And the ED50 [4, 15]?
Answer: Its ED50 is 7 mg/kg.

Question: With `CNC(=O)/C=C1\CCc2c(Cl)cc(Cl)cc21` as the molecule, how does the ED50 [9] read?
Answer: The ED50 was greater than 100 mg/kg.

Question: And the inhibition in vivo at 20 mg/kg ([8]; Rattus norvegicus, po)?
Answer: The inhibition in vivo at 20 mg/kg was 12%.

Question: What about the % effect at 100 mg/kg ([3]; ip) of the same molecule?
Answer: Its % effect at 100 mg/kg is 83%.

Question: And the inhibition in vivo at 20 mg/kg [2]?
Answer: The inhibition in vivo at 20 mg/kg was 9%.

Question: Which ED50 [7] does the source give for `NC(=O)/C=C1\CCc2c(Cl)cc(F)cc21` (stereo in doubt; 3) here?
Answer: Its ED50 is 11 mg/kg.

Question: What about the ED50 [5] of the same molecule?
Answer: The ED50 was 11 mg/kg.

Question: What about the Inhibition ([8]; route oral, 20 mg/kg) of the same molecule?
Answer: The Inhibition was 79%.

Question: And the % effect [3]?
Answer: Its % effect is 0%.

Question: And the ED50 [4]?
Answer: Its ED50 is 4 mg/kg.

Question: With `CNC(=O)/C=C1\CCc2cc(Cl)c(F)cc21` as the molecule, how does the inhibition in vivo at 20 mg/kg ([8]; Rattus norvegicus, po) read?
Answer: The inhibition in vivo at 20 mg/kg was 22%.

Question: What about the % effect at 100 mg/kg ([3]; ip) of the same molecule?
Answer: The % effect at 100 mg/kg was 17%.

Question: With `CNC(=O)/C=C1\CCc2c(C)cc(F)cc21` as the molecule, how does the inhibition in vivo at 20 mg/kg ([8]; Rattus norvegicus, po) read?
Answer: The inhibition in vivo at 20 mg/kg was 77%.

Question: And the % effect at 100 mg/kg ([3]; ip)?
Answer: Its % effect at 100 mg/kg is 67%.

Question: And the inhibition in vivo at 20 mg/kg [1]?
Answer: Its inhibition in vivo at 20 mg/kg is 40%.

Question: What about the inhibition in vivo at 20 mg/kg [2] of the same molecule?
Answer: Its inhibition in vivo at 20 mg/kg is 15%.

Question: What does the source list for `NC(=O)/C=C1\CCc2cc(Cl)c(F)cc21`?
Answer: ED50 [9]: 50 mg/kg; ED50 [10]: 56 mg/kg; inhibition in vivo at 20 mg/kg ([8]; Rattus norvegicus, po): 19%; % effect at 100 mg/kg ([3]; ip): 100%; Ratio [11]: 1.1

Question: Which inhibition in vivo at 20 mg/kg ([8]; Rattus norvegicus, po) does the source give for `Cc1cc(F)cc2c1CC/C2=C\C(N)=O` here?
Answer: The inhibition in vivo at 20 mg/kg was 92%.

Question: What about the % effect [3] of the same molecule?
Answer: Its % effect is 0%.

Question: What about the inhibition in vivo at 20 mg/kg [1] of the same molecule?
Answer: The inhibition in vivo at 20 mg/kg was 24%.

Question: And the ED50 [4, 15]?
Answer: The ED50 was 10 mg/kg.

Question: What about the inhibition in vivo at 20 mg/kg [2] of the same molecule?
Answer: Its inhibition in vivo at 20 mg/kg is 11%.

Question: What does the source list for `O=C(/C=C1\CCc2c(Cl)cc(F)cc21)NC1CC1`?
Answer: ED50 [9]: 44 mg/kg; ED50 [10]: 44 mg/kg; inhibition in vivo at 20 mg/kg ([8]; Rattus norvegicus, po): 75%; % effect at 100 mg/kg ([3]; ip): 100%; ED50 [4, 15]: 0.9 mg/kg; Ratio [11]: 1

Question: For `O=C(/C=C1\CCc2c(F)cc(Cl)cc21)NC1CC1`, which inhibition in vivo at 20 mg/kg ([8]; Rattus norvegicus, po) is on record?
Answer: Its inhibition in vivo at 20 mg/kg is 31%.

Question: For `Cc1cc(F)cc2c1CC/C2=C\C(=O)NC1CC1`, which inhibition in vivo at 20 mg/kg ([8]; route oral) is on record?
Answer: Its inhibition in vivo at 20 mg/kg is 97%.

Question: And the inhibition in vivo at 20 mg/kg [1]?
Answer: The inhibition in vivo at 20 mg/kg was 7%.

Question: What about the inhibition in vivo at 20 mg/kg [2] of the same molecule?
Answer: Its inhibition in vivo at 20 mg/kg is 5%.

Question: What does the source list for `NC(=O)/C=C1\CCc2c(F)cc(F)cc21`?
Answer: ED50 [9]: 68.7 mg/kg; ED50 [5]: 19 mg/kg; inhibition in vivo at 20 mg/kg ([8]; route oral): 100%; inhibition in vivo at 100 mg/kg ([3]; ip): 100%; Ratio [12]: 2; ED50 [1]: 15 mg/kg; ED50 [4, 15]: 4 mg/kg

Question: Which ED50 [13] does the source give for `COc1ccc2cc([C@H](C)C(=O)O)ccc2c1` [NAPROXEN] here?
Answer: Its ED50 is 14 mg/kg.

Question: What does the source list for `CNC(=O)/C=C1\CCc2cc(Cl)cc(Cl)c21`?
Answer: inhibition in vivo at 20 mg/kg ([8]; Rattus norvegicus, po): 22%; % effect at 100 mg/kg ([3]; ip): 50%; inhibition in vivo at 20 mg/kg [1]: 34%; inhibition in vivo at 20 mg/kg [2]: 0%

Question: With `NC(=O)/C=C1\CCc2c(Cl)cc(Cl)cc21` as the molecule, how does the ED50 [7] read?
Answer: Its ED50 is 20 mg/kg.

Question: What about the ED50 [5] of the same molecule?
Answer: The ED50 was 25 mg/kg.

Question: What about the % effect [3] of the same molecule?
Answer: The % effect was 0%.

Question: What about the ED50 [4, 15] of the same molecule?
Answer: The ED50 was 4.1 mg/kg.

Question: What does the source list for `NC(=O)/C=C1\CCc2c(Br)cc(F)cc21`?
Answer: ED50 [7]: > 20 mg/kg; ED50 [5]: > 20 mg/kg

Question: Which Ratio [14] does the source give for `NC(=O)/C=C1\CCc2c(Cl)cc(F)cc21` (stereo in doubt) [listing 2 of 2 here] here?
Answer: The Ratio was 1.3.

Question: For `O=C(/C=C1\CCc2cc(Cl)c(F)cc21)NC1CC1`, which inhibition in vivo at 20 mg/kg ([8]; Rattus norvegicus, po) is on record?
Answer: The inhibition in vivo at 20 mg/kg was 27%.

Question: With `NC(=O)/C=C1\CCc2cc(Cl)cc(Cl)c21` as the molecule, how does the ED50 [9] read?
Answer: The ED50 was less than 100 mg/kg.

Question: And the ED50 [10]?
Answer: Its ED50 is 55 mg/kg.

Question: And the inhibition in vivo at 20 mg/kg ([8]; Rattus norvegicus, po)?
Answer: The inhibition in vivo at 20 mg/kg was 79%.

Question: What about the % effect at 100 mg/kg ([3]; ip) of the same molecule?
Answer: The % effect at 100 mg/kg was 100%.

Question: What about the ED50 [1] of the same molecule?
Answer: Its ED50 is 34 mg/kg.

Question: And the ED50 [4, 15]?
Answer: Its ED50 is greater than 10 mg/kg.

Question: And the ED50 [2]?
Answer: Its ED50 is 5 mg/kg.
